System: MS2 coat protein
Test: apparent Kd, MS2 coat protein; higher = weaker binding; RNA-MaP array; FMN 200 µM where present
Procedure, shortened: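 Two titrations, one without ligand and one with constant ligand, were run with SNAP-549-labelled MS2 coat protein from 0.7 or 1.5 nM, doubling to 3 µM. The targets were designs transcribed by stalled E. coli RNA polymerase on Illumina sequencing-chip clusters, in 100 mM Tris-HCl pH 7.5, 80 mM KCl, 4 mM MgCl2, BSA, DTT, yeast tRNA and Tween-20. The apparent Kd is the median of filtered per-cluster binding-curve fits, with green signal normalised to red-channel RNA signal and control-cluster median Fmax.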

[1] = designed as: ON switch for flavin mononucleotide, no ligand
[2] = ligand present: flavin mononucleotide, designed as: ON switch for flavin mononucleotide
[3] = designed as: OFF switch for flavin mononucleotide, no ligand
[4] = ligand present: flavin mononucleotide, designed as: OFF switch for flavin mononucleotide

Row | Sequence | apparent Kd [1] | apparent Kd [2] | apparent Kd [3] | apparent Kd [4]
1 | GUGGUCAGACAUGAGGAUCACCCAUGUGGAAUAAAUAACACACAGGAUAUCCAAUAUAAAAUAUAGGAGAAGGGUGGAUUGGUG | 253 nM | 181 nM | – | –
2 | GUGUACAGAGGAUAUAUAUGGGCAUGGAAACAUGCAUCUUCACAUGAGGAUCACCCAUGUAGAAGGCUGUACAC | – | – | 143 nM | 84.6 nM
3 | GUGUACAGAGGAUAUGCACGAGGAGUUACGAAAGUAACUUCACAUGAGGAUCACCCAUGUAGAAGGCUGUACAC | – | – | 14.4 nM | 17.8 nM
4 | GUGUACAUAUCAGGAUAUCAUCGAGUGGAUUAACACAGUGAUUACAUGAGGAUCACCCAUGUGCUUGAGAAGGGAUUACAAUGU | – | – | 19.3 nM | 16.4 nM
5 | GUGUAGAUAGGAUAUGCUUUGAGCCUACGAAAGUACGCUCGACAUGAGGAUCACCCAUGUAGAAGGGUUUACAC | – | – | 119 nM | 58.9 nM
6 | GUGUAGGGAGGAUAUACAUGAGGAUCACCCAUGUGAAUAAGAUAGAAUAAGAUAAAGUGUAGAAGGUCUAGUGU | – | – | 66 nM | 51.9 nM
7 | GUGUAUAGCCUCGAGGAUAUCCUGUAAUGCACAUGAGGAUCACCCAUGUAUGAGCGAGUUUUUUGGGAGAAGGCGAGUUAUCGGU | 26.6 nM | 16.9 nM | – | –
8 | GUGUCCUUAGGAUAUGUUGAGUUAUACAUGAGGAUCACCCAUGUUCCUCGGUAUUGGUCCAUAGAAGGAAGGUUGC | – | – | 346 nM | 337 nM
9 | GUGUCUAACUAGAAGGCCGAUAGCAAAGCUAUCGGAGGAUAUGGGUUCCGGAAACGGACAUGAGGAUCACCCAUGUGGCACAAA | 103 nM | 13.8 nM | – | –
10 | GUGUGAAUAAGAGGAUAUAUACAACAUGAGGAUCACCCAUGUACCCGUGUAGUAGAAGGUUUGUUUUUAUAUAAUAUUAUAUUU | 27.4 nM | 22.8 nM | – | –
11 | GUGUUGUCAGGAUAUCUUACAUAACUAUCGUUGUUACCAUUGGAGAAGGGACAUGAGGAUCACCCAUGUUAUCG | – | – | 24.3 nM | 25.4 nM
12 | GUUAAACAUGAGGAUCACCCAUGUAAGGAUAUGCUGCGGUCGCGAUGACGUGACUGCAGCAGAAGGUACAAAUG | – | – | 86.8 nM | 96.5 nM
13 | GUUAAACAUGAGGAUCACCCAUGUAAGGAUAUGCUGCGGUCGCGCUGACGUGACUGCAGCAGAAGGUACAAUUG | – | – | 100 nM | 77.4 nM
14 | GUUACACAUGAGGAUCACCCAUGUAAGGAUAUGCUGCGGUCGCGCUGACGUGACUGCAGCAGAAGGUACAAUUG | – | – | 84.7 nM | 88.6 nM
15 | GUUACAUGAGGAUCACCCAUGUAUGUGUGGGAGUAAGUGUCUUAGGAUAUCUAUUAUUGAAAUUAAGAGAAGGAAGAUUGUUGU | 113 nM | 104 nM | – | –
16 | GUUAUGCGAGGAUAUACAUGAGGAUCACCCAUGUAAUCUGGUGGCGUGAAAAUAAAGUGUAGAAGGCGCUGACC | – | – | 17.6 nM | 31.9 nM
17 | GUUAUGCGGCAGGAUAUCCAUCCGCGGUAUGAUGGAGAAGGGCCGACAUGAGGAUCACCCAUGUGCGUCCUAAG | – | – | 55.6 nM | 198 nM
18 | GUUAUGUUAGGAUAUGCUUAUGGUGGAUAAUCAGAUAUGAUGCAGAAGGGACAUGAGGAUCACCCAUGUACUGU | – | – | 21 nM | 23.8 nM
19 | GUUCAGUCAGGAUAUUUGUAACGCUCGGUAUCGAGUGGUAAGAAGAAGGGACAUGAGGAUCACCCAUGUCAGUA | – | – | 20.1 nM | 17.6 nM
20 | GUUCUGCCUCCUGCCGGAACAUGAGGAUCACCCAUGUUGCCUGAGGAUAUCCUAUGGCGCCCACAGGAGAAGGCGGGCAACAUA | – | – | 38.1 nM | 233 nM
21 | GUUCUUCCUGUAAGGAUAUCCAUGUAUCAAUUUAUGGAGAAGGUACAUGAGGAUCACCCAUGUCACCCGCGUUA | – | – | 20.9 nM | 50.7 nM
22 | GUUGCUACUGAGGAUAUUAUUUUAUUCGACUGAUAAGAAGGCAGUACAUGAGGAUCACCCAUGUGGGUAGCCAG | – | – | 23.8 nM | 67.8 nM
23 | GUUGGGUGUCAUGUCGCACAUGAGGAUCACCCAUGUAAGAGGUAGGAUAUCCACGAGUAACAAGAGGAGAAGGGCCGUCAGCGU | – | – | 25.8 nM | 32.2 nM
24 | GUUGUAUGAGGAUAUACAUGAGGAUCACCCAUGUGUGUUGUGAACGAUGUACGUUUAUGUAGAAGGCGUGCGGC | – | – | 17.8 nM | 21.5 nM

From the EternaBench riboswitch data
